Many of the other results were omitted from the sample, so hits are more common in it than they were.
Avidin bead fluor = compound fluoresces at 488/530 nm on avidin beads; compound fluorescence 488/530 nm, flow cytometry; active compounds read high; fluorescence (KMESF) at 10 µM; 0.38% of 220,000 active; AID 1775; in the data active = fluorescence above about 47
ABCB1 block = blocks JC-1 efflux by human ABCB1 transporter. inhibition, % at 6.6 µM. CCRF-Adr cells, flow cytometry. 0.067% of 190,000 active. P08183; in the data active = inhibition above about 40%;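 also: 0% = vehicle and 100% = reference inhibitor; higher value means more JC-1 retained so stronger ABCB1 efflux block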
GSH bead fluor = GSH bead compound fluorescence profile | AID 1776 | GSH beads flow cytometry, compound fluorescence 488/530 nm; active compounds read high | fluorescence (KMESF) at 10 µM | 0.25% of 190,000 active; in the data active = fluorescence above about 89;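 also: glutathione beads carrying GST-tagged Bcl family fusion proteins plus one bare bead set; values are compound well signal with DMSO vehicle wells as background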
ABCG2 inh = inhibitors of human ABCG2 transporter, ABCB1 counter-screen; inhibition, % at 6.6 µM; 0.1% of 190,000 active; IgMXP3 cells, JC-1 efflux, flow cytometry; AID 1325; Q9UNQ0;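 active = inhibition above 80%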;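 also: 0% = DMSO and 100% = nicardipine control wells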
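Test system: ABCG2 IgMXP3 and barcoded ABCB1 CCRF-Adr cell mix; Schedule: cells with compound and JC-1, 10 min at 25 °C, rotating, no wash; Technique: flow cytometry of retained JC-1 fluorescence; Measure: % inhibition of efflux relative to nicardipine and DMSO; Controls: nicardipine high and DMSO low controls.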
Lmaj promast = Leishmania major promastigote growth inhibition; Leishmania major promastigotes, resazurin fluorescence viability; inhibition, % at 10 µM; 9% of 200,000 active; AID 1063;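 also: promastigotes grown with compound for 44 hours at 28 °C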
PKD1 inh = PKD1 (human) kinase inhibition; PKD1 kinase fluorescence polarization assay; inhibition, % (test concentration not listed); 0.056% of 200,000 active
* marks the source's active call; other numbers are inactive results; . = no result given. Rule as the data show it, unless noted: active = inhibition above about 50%; inactive = the rest.

SMILES	Avidin bead fluor	ABCB1 block	GSH bead fluor	ABCG2 inh	Lmaj promast	PKD1 inh
COC(=O)c1ccccc1-n1c(C)nc2ccccc2c1=O	20	0.1	23	19.6	-3.9	-12.2
COC(=O)c1c(N)n(Cc2ccc(OC)cc2)c2nc3ccccc3nc12	37	1.9	42	3.5	52.4*	-4.9
CC(Cc1ccccc1Sc1ccccc1)N(C)C (configuration not stated)	5	0.6	8	3.2	100.3*	-1.5
Cc1ccsc1C(=O)C1CCCN(Cc2cnn(C)c2)C1 (configuration not stated)	7	0.8	17	7.0	34.1	-6.9
Cc1cc(/C=C2\C(=O)NC(=O)N(c3ccc(Cl)cc3)C2=O)c(C)n1-c1sc2c(c1C#N)CCCC2	7	-0.7	19	-5.2	0.4	-9.5
CC1(C)OC(c2ccccc2)=C/C(=C/C=C2C(=O)NC(=O)NC2=O)O1	10	0.0	12	3.0	-2.6	-1.9
Cc1c(C=C2C(=O)NC(=O)NC2=O)c(=O)n(-c2ccccc2)n1C	6	-1.4	13	-4.9	1.2	-1.6
COc1ccc(CN2C(=O)NC(=O)/C(=C/c3ccc([N+](=O)[O-])o3)C2=O)cc1	8	-1.0	13	-10.2	11.5	-6.0
CNC(C(=O)c1ccccc1)C(OC)c1ccc(C)cc1 (configuration not stated)	11	0.8	24	1.4	-6.8	3.9
CC(Cc1ccccc1Sc1ccc(O)cc1)N(C)C (configuration not stated)	8	0.5	26	0.6	100.5*	-3.2
CCCSP1(=S)NCCCO1 (configuration not stated)	8	0.3	5	0.8	0.2	-0.1
C=C(c1ccccc1)P(=O)(O)O	7	-2.7	22	14.9	-4.2	6.6
CN1CCN(Cc2ccccc2Sc2ccccc2)CC1	5	0.7	7	2.5	100.2*	-6.5
CCCCCn1c(=O)c(C(=O)Nc2nc(CC(=O)OCC)cs2)c(O)c2ccccc21	22	2.0	96*	-2.4	90.5*	0.1
CCn1c(O)c(C=Nc2ccc(S(N)(=O)=O)cc2)c(=O)n(CC)c1=S	7	-0.8	14	-3.6	-6.1	0.9
COc1ccccc1CCNCc1ccc(OC)c(OC)c1OC	15	1.2	12	3.5	12.7	2.4
CN1CCc2nc(SCc3cccc(Br)c3)c(C#N)cc2C1	7	.	.	.	.	.
CN(C)C(Cc1ccccc1)C(=O)c1ccccc1 (configuration not stated)	13	0.1	12	1.8	-1.1	-1.9
CSc1ccc(C(=O)C2CCCN(Cc3cccnc3)C2)cc1 (configuration not stated)	8	1.6	15	1.7	85.1*	1.3
CCn1c(O)c(C=Nc2ccc(S(N)(=O)=O)cc2)c(=O)[nH]c1=S	13	-0.5	5	5.9	56.4*	-14.1
CSc1ccc(C(=O)C2CCCN(Cc3cc4ccccc4[nH]3)C2)cc1 (configuration not stated)	10	2.8	11	3.9	87.7*	-4.1
Nc1c(C(=O)NCc2ccco2)c2nc3ccccc3nc2n1CCN1CCCCC1	8	2.1	53	18.7	64.5*	-10.1
O=C(O)c1cccc2nc3ccccc3nc12	11	0.5	15	-0.1	99.8*	-0.7
CCCCCn1c(=O)c(C(=O)Nc2cnccn2)c(O)c2ccccc21	11	-0.5	18	-0.9	98.4*	-1.2
CCN(CC)CCCN=C(C)c1c(O)n(C2CCCCC2)c(=O)[nH]c1=O	18	0.4	8	2.1	93.1*	-5.0
CC(C)C(=O)Nc1nnc(CCN(CCc2nnc(NC(=O)C(C)C)s2)[N+](=O)[O-])s1	6	.	.	.	.	.
CCC(=NCCCN(CC)CC)c1c(O)n(C2CCCCC2)c(=O)[nH]c1=O	15	0.4	14	1.5	91.7*	-2.8
O=C1NC(=O)C2(Cc3ccccc3N3CCOCC32)C(=O)N1c1ccccc1 (configuration not stated)	18	1.2	9	4.3	91.5*	2.6
CCC(=NCc1cccnc1)c1c(O)n(C2CCCCC2)c(=O)[nH]c1=O	0	-3.0	27	-2.2	13.7	-2.5
O=C(c1ccc(Cl)cc1)C1CCCN(Cc2ccon2)C1 (configuration not stated)	10	0.1	16	-0.3	-9.2	-4.3

Source: PubChem
